Columns and labels:
[1] = species: Sus scrofa; assay: Relaxant effect on PGF2-alpha precontracted porcine coronary arteries; assay type: functional, organism-based
Method in brief: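 Porcine coronary strips held at 1 g resting tension. Endothelium confirmed by 7 × 10^-9 M bradykinin relaxation after 50 mM KCl. Contraction with PGF2α (final 10^-5 M); at plateau, cumulative concentration-relaxation curves built. Relaxation expressed as % of PGF2α contraction. EC50 from the log cumulative plot, mean ± SEM (n given).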

[2] = target: T1, Phosphodiesterase 3A (Sus scrofa, UniProt Q9XSW7); assay: Inhibition of cGMP-inhibited PDE 3 from porcine aorta
T1 sequence (Q9XSW7 whole entry): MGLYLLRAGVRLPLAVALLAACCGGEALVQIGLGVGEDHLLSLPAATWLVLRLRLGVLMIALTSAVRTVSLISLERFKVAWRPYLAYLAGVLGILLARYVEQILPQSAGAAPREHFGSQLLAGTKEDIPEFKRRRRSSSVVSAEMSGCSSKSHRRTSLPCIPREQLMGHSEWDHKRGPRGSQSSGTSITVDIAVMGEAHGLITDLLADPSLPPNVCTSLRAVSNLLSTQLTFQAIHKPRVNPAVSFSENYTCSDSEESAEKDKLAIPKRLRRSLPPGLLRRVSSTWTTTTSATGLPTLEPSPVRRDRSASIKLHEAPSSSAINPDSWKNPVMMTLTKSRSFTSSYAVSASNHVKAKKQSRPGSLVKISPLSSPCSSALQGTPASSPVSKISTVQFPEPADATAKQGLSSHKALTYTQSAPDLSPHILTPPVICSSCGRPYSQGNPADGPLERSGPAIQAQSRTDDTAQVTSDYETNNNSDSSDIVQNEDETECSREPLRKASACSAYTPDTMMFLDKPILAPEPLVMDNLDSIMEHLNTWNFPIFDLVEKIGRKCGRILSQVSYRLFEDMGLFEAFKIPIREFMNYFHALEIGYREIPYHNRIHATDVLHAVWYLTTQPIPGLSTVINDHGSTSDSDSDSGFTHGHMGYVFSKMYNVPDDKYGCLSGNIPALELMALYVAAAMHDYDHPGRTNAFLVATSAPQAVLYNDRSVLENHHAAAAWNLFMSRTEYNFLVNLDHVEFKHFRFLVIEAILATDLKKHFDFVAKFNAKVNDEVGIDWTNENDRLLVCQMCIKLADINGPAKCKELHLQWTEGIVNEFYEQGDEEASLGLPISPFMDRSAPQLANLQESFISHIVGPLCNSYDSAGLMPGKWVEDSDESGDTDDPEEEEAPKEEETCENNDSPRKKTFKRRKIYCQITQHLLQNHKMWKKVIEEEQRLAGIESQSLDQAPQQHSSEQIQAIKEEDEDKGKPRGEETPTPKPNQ
Method in brief: (§1)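 Porcine aorta PDE isozyme, two-step radioisotopic assay with 1 µM [3H]substrate: cGMP for type I, cAMP for types II, III and IV. Compounds dissolved in DMSO, diluted in assay buffer over 10^-8 to 10^-4 M, final DMSO under 0.4% (v/v). IC50 taken from the log concentration-inhibition plot (at least three points), mean ± SEM of at least three experiments.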

[3] = target: T2, Phosphodiesterase 4A (Sus scrofa, UniProt O77823); assay: Inhibition of cAMP specific-PDE 4 from porcine aorta; method in brief: as §1
T2 sequence (O77823 whole entry): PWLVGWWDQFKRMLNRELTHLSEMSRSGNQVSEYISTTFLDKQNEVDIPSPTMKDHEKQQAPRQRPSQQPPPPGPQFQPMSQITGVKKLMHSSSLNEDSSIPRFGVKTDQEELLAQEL

[4] = target: Phosphodiesterase 1 (Homo sapiens, UniProt P54750+Q01064+Q14123); assay: Inhibition of Ca++ calmodulin dependent-PDE 1 from porcine aorta; assay type: protein assay, Sus scrofa; conditions: target entry is the homologue from another species; method in brief: as §1
[5] = target: cGMP-dependent 3',5'-cyclic phosphodiesterase (Homo sapiens, UniProt O00408); assay: Inhibition of cGMP stimulated-PDE 2 from porcine aorta; set-up: species or system Sus scrofa; conditions: target entry is the homologue from another species; method in brief: as §1
cGMP-dependent 3',5'-cyclic phosphodiesterase, sequence (O00408 whole entry): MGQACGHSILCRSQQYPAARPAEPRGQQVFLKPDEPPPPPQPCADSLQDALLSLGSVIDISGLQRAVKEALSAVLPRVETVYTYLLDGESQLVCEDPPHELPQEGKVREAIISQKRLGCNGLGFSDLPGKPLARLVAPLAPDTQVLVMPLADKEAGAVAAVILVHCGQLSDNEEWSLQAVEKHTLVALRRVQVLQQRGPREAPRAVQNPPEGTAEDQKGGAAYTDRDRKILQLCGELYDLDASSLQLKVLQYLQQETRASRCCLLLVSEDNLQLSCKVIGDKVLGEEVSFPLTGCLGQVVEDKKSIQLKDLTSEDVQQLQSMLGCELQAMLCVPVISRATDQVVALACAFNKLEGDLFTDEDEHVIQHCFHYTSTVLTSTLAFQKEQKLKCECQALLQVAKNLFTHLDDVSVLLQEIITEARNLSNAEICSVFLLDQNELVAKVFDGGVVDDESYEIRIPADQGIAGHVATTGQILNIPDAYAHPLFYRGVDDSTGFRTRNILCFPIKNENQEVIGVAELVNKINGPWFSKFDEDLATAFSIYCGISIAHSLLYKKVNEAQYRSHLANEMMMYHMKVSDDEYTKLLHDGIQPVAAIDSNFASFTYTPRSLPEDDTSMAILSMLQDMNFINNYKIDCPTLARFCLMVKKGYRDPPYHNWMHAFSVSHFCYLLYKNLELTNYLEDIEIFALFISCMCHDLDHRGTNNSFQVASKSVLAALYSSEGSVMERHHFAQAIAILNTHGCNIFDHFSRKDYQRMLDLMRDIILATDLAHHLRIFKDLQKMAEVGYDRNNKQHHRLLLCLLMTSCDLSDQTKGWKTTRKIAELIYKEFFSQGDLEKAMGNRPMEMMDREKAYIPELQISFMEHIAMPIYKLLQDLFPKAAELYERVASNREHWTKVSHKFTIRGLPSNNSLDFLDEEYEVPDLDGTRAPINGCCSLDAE

Row | SMILES | EC50 [1] | IC50 [2] | IC50 [3] | IC50 [4] | IC50 [5]
1 | COc1cc2c(NCc3ccc4c(c3)OCO4)ncnc2c(OC)c1OC | 2.13 µM |  |  |  | 
2 | CSc1ccc2ncnc(NCc3ccc4c(c3)OCO4)c2c1 | 0.12 µM | > 100 µM | > 100 µM | > 100 µM | > 100 µM
3 | Clc1ccc2ncnc(NCc3ccc4c(c3)OCO4)c2c1 | 0.19 µM | > 100 µM | > 100 µM | > 100 µM | > 100 µM
4 | N#Cc1ccc2ncnc(NCc3ccc4c(c3)OCO4)c2c1 | 0.3 µM | > 100 µM | > 100 µM | > 100 µM | > 100 µM

Next, values leading:

Row | EC50 [1] | IC50 [2] | IC50 [3] | IC50 [4] | IC50 [5] | SMILES
5 | 1.19 µM |  | > 100 µM | > 100 µM | > 100 µM | COc1ccc2ncnc(NCc3ccc4c(c3)OCO4)c2c1
6 | 1.56 µM | > 100 µM | > 100 µM | > 100 µM | > 100 µM | Cc1ccc2ncnc(NCc3ccc4c(c3)OCO4)c2c1

Reference: ChEMBL document CHEMBL1127847, “Cyclic GMP phosphodiesterase inhibitors. 2. Requirement of 6-substitution of quinazoline derivatives for potent and selective inhibitory activity” (J Med Chem, 1994)
